Test results from ChEMBL document CHEMBL1123755, “Conformationally defined adrenergic agents. 5. Resolution, absolute configuration, and pharmacological characterization of the enantiomers of 2-(5,6-dihydroxy-1,2,3,4-tetrahydro-1-naphthyl)imidazoline: a potent agonist at alpha-adrenoceptors” (J Med Chem, 1987).

Tests used:
[1] = E max value expressed as percent maximum response of the tissue(PBZ-DSV) to norepinephrine
Procedure, shortened: (§1)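 Dog saphenous vein strips in Krebs buffer (pH 7.40, 95% O2/5% CO2, 37 °C), 2 g preload, isometric contraction. After equilibration and maximal NE (10⁻⁴ M) contraction, washed 60 min, exposed to PBZ 10⁻⁷ M for 30 min, washed 60 min. Control cumulative NE curve, then after 45–60 min washout, cumulative agonist curve. Molar ED50; index = ED50 NE / ED50 compound; Emax as % of NE maximum.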

[2] = E max value expressed as percent maximum response of the tissue(rabbit aorta) to norepinephrine; assay type: tissue-based
Procedure, shortened: (§2)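 Helical rabbit aortic strip in 10-mL bath of Krebs buffer (pH 7.4, 37 ± 0.5 °C), 2 g initial tension, force-transducer contraction. Cumulative dose–response to NE (10⁻⁸ to 10⁻³ M), each dose to plateau. Washed every 10–15 min for 60–90 min and reset to 2 g before the test compound series. Molar ED50; index = ED50 NE / ED50 compound; Emax as % of NE maximum.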

[3] = Ratio of ED50 of norepinephrine to that in PBZ-DSV; assay type: functional; procedure, shortened: as §1
[4] = Ratio of ED50 of norepinephrine to that in rabbit aorta.; assay type: functional; procedure, shortened: as §2
[5] = target: T1, Adrenergic receptor alpha-1 (Rattus norvegicus, UniProt P15823+P23944+P43140); test: Binding affinity for alpha-1 adrenergic receptor in rat liver using [3H]prazosin.
T1 sequence (P15823 whole entry): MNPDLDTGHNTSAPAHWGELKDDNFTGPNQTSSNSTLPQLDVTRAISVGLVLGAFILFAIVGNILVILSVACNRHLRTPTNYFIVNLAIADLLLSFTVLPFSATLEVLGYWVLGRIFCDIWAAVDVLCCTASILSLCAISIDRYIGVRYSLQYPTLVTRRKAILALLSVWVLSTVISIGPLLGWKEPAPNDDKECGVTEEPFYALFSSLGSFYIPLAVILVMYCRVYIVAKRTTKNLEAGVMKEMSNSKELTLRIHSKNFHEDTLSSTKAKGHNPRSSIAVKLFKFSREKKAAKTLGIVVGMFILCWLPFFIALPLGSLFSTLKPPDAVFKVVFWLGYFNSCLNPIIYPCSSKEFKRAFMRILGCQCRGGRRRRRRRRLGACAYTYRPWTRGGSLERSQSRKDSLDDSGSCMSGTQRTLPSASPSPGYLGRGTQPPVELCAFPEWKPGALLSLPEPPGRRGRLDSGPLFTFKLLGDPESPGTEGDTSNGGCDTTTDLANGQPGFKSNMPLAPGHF
T1 sequence (P23944 whole entry): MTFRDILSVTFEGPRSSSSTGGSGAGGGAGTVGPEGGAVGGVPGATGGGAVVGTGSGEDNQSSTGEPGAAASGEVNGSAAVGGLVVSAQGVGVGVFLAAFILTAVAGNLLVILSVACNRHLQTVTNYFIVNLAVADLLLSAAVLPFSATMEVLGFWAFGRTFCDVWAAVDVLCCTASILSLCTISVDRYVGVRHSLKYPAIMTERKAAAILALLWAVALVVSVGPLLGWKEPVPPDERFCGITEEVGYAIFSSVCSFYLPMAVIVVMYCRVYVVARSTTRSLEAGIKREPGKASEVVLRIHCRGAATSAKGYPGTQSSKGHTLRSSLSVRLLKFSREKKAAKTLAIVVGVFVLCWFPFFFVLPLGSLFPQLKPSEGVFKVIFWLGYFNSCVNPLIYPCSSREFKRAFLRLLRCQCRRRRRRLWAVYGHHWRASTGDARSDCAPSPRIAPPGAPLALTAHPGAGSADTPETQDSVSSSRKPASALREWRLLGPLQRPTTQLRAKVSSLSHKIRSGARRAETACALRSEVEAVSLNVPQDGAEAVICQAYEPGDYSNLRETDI
T1 sequence (P43140 whole entry): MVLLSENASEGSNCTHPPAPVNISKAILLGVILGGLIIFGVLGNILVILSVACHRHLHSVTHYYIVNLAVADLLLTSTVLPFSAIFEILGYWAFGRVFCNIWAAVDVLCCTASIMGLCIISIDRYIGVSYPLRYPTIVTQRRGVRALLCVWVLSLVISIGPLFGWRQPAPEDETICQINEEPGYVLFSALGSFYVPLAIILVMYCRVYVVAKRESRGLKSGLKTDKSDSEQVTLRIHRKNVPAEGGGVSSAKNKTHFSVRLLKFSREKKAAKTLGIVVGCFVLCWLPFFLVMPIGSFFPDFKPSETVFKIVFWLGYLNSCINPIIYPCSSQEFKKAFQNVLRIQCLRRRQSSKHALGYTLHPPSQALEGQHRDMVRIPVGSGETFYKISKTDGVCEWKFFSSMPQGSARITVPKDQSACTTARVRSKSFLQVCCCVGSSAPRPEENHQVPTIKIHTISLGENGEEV
Procedure, shortened: (§3)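 Pooled male Sprague–Dawley rat liver membranes (50–150 µg/mL protein) in 50 mM Tris-HCl pH 7.7. [3H]prazosin, 50 min at 25 °C, 1.0 mL final volume; nonspecific binding with phentolamine 10⁻⁵ M. GF/B filtration, scintillation counting. At least four concentrations (10⁻¹⁰–10⁻³ M) run in duplicate; IC50 by logit plot; Ki by Cheng–Prusoff.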

[6] = target: T2, Adrenergic receptor alpha-2 (Rattus norvegicus, UniProt P22086+P19328+P22909); test: Binding affinity for alpha-2 adrenergic receptor in rat cortex using [3H]rauwolscine.
T2 sequence (P22086 whole entry): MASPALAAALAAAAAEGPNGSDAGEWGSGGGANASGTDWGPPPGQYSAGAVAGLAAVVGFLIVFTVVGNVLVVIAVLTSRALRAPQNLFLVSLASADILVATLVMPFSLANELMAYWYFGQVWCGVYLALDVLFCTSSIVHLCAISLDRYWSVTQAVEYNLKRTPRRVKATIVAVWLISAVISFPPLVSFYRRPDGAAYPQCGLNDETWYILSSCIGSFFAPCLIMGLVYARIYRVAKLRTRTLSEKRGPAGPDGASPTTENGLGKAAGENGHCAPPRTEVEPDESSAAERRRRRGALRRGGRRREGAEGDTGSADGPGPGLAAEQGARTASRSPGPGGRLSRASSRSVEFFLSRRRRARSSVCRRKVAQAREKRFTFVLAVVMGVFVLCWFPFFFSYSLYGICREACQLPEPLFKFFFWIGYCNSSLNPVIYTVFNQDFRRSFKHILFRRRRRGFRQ
T2 sequence (P19328 whole entry): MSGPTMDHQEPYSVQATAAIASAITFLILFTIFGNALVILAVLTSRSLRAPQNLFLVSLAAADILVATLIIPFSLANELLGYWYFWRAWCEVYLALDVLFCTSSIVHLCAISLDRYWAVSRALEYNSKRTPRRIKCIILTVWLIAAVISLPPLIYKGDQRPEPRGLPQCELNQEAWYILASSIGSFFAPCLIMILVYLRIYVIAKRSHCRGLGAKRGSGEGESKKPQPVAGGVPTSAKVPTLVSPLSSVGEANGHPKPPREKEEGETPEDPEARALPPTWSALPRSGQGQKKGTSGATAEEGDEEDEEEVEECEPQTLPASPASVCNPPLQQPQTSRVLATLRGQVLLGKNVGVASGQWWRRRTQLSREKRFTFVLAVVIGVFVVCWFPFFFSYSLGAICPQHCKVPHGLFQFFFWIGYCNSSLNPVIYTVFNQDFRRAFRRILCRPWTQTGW
T2 sequence (P22909 whole entry): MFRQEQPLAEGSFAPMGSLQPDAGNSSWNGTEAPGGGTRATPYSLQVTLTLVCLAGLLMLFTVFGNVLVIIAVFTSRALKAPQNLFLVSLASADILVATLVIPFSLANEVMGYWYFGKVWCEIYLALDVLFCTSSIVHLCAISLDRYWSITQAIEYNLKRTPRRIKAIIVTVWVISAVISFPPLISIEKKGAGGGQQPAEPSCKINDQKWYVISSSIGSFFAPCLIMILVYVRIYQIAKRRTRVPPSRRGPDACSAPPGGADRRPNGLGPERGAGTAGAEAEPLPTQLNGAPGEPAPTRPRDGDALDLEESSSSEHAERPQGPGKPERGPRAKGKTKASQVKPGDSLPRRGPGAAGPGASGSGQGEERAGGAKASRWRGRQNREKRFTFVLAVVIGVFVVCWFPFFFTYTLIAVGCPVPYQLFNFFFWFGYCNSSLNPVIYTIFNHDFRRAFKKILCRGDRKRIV
Procedure, shortened: as §3, with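 “cerebral cortex” for “liver”, “[3H]rauwolscine, 2 h” for “[3H]prazosin, 50 min”, “0” for “25”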

| SMILES | E max [1] | E max [2] | Index [3] | Index [4] | Ki [5] [nM] | Ki [6] [nM] |
| --- | --- | --- | --- | --- | --- | --- |
| Oc1ccc2c(c1O)CCCC2C1=NCCN1 (racemic) | 102 | 114 | 184 | 13 |  |  |
| Oc1ccc2c(c1O)CCC[C@H]2C1=NCCN1 | 102 | 128 | 248 | 29 | 523 | 0.55 |
| Oc1ccc2c(c1O)CCC[C@@H]2C1=NCCN1 | 74 | 94 | 15.4 | 1 | 817 | 28 |
